# Source: ChEMBL document CHEMBL1153104, “Synthesis and structural optimization of multiple H-bonding region of diarylalkyl (thio)amides as novel TRPV1 antagonists” (Bioorg Med Chem, 2009)
# Target: Transient receptor potential cation channel subfamily V member 1 (Rattus norvegicus, UniProt O35433)
# Experiment: Antagonist activity at TRPV1 in Sprague-Dawley rat DRG neurons assessed as inhibition of capsaicin-induced [45]Ca2+ uptake
# Assay type: functional
# In short: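 Neonatal rat DRG neurons from all spinal levels were dissociated with collagenase/trypsin, then grown 3 days on poly-D-ornithine (1500–1700 neurons/well) in DME/F12 with 10% horse serum and C6-conditioned medium, with cytosine arabinoside for the first 2 days. Cells were exposed to ⁴⁵Ca²⁺, 0.5 capsaicin and compound for 10 min at room temperature, lysed in 0.3% SDS, and scintillation-counted. IC50 = 50% reduction of capsaicin response.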
# Chain of Transient receptor potential cation channel subfamily V member 1 (O35433 whole entry): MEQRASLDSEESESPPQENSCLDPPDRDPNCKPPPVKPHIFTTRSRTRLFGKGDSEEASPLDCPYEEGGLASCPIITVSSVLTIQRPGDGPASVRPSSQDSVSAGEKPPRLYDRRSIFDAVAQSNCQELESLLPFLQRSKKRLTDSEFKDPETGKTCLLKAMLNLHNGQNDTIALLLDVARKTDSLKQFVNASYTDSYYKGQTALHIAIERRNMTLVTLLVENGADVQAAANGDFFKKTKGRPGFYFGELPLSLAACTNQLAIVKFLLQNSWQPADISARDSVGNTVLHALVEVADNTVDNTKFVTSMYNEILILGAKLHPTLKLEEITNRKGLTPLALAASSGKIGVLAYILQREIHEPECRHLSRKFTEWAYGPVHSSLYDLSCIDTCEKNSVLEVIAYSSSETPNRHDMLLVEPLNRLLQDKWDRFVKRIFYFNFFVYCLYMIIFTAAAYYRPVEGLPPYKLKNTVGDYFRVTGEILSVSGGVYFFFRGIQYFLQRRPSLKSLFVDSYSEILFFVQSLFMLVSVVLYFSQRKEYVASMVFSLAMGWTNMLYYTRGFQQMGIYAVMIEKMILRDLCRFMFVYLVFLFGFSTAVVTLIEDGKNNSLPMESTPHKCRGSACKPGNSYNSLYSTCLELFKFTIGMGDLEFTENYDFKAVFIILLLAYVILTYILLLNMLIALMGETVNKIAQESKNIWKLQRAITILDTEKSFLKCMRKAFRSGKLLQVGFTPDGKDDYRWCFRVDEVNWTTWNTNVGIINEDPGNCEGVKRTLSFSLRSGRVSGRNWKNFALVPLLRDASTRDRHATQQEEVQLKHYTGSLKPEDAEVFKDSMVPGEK
row,Structure (SMILES),IC50 [nM]
1,C=Cc1cc(CNC(=S)CCc2ccc(C(C)(C)C)cc2)ccc1NS(C)(=O)=O,61
2,CC(C)(C)c1ccc(CCC(=S)NCc2ccc(NS(C)(=O)=O)c(I)c2)cc1,300
3,CC(C)(C)c1ccc(CCC(=S)NCc2ccc(NS(C)(=O)=O)cc2C(F)(F)F)cc1,2400
4,COC(=O)c1cc(CNC(=S)CCc2ccc(C(C)(C)C)cc2)ccc1NS(C)(=O)=O,3700
5,CCc1cc(CNC(=S)CCc2ccc(C(C)(C)C)cc2)ccc1NS(C)(=O)=O,240
6,C=Cc1cc(CNC(=S)CCc2ccc(C(C)(C)C)cc2)cc(F)c1NS(C)(=O)=O,32
7,Cc1cc(CNC(=S)CCc2ccc(C(C)(C)C)cc2)ccc1NS(C)(=O)=O,60
8,CC(C)(C)c1ccc(CCC(=S)NCc2ccc(NS(C)(=O)=O)c([N+](=O)[O-])c2)cc1,72
9,Cc1cc(CNC(=O)CCc2ccc(C(C)(C)C)cc2)cc(C)c1NS(C)(=O)=O,620
10,CC(C)(C)c1ccc(CCC(=O)NCc2cc(F)c(NS(C)(=O)=O)c(C3CC3)c2)cc1,360
11,CC(C)(C)c1ccc(CCC(=S)NCc2cc(F)c(NS(C)(=O)=O)c(C#N)c2)cc1,28
12,CC(C)(C)c1ccc(CCC(=S)NCc2ccc(NS(C)(=O)=O)cc2Cl)cc1,3500
13,C#Cc1cc(CNC(=S)CCc2ccc(C(C)(C)C)cc2)cc(F)c1NS(C)(=O)=O,75
14,Cc1cc(CNC(=O)CCc2ccc(C(C)(C)C)cc2)cc(Cl)c1NS(C)(=O)=O,100
15,CC(C)(C)c1ccc(CCC(=S)NCc2ccc(NS(C)(=O)=O)c(F)c2)cc1,40
16,Cc1cc(CNC(=S)CCc2ccc(C(C)(C)C)cc2)cc(C)c1NS(C)(=O)=O,2900
17,CC(C)(C)c1ccc(CCC(=S)NCc2cc(F)c(NS(C)(=O)=O)c(C3CC3)c2)cc1,270
18,CC(C)(C)c1ccc(CCC(=S)NCc2ccc(NS(C)(=O)=O)c(C(F)(F)F)c2)cc1,940
19,CC(C)(C)c1ccc(CCC(=S)NCc2ccc(NS(C)(=O)=O)c(C(=O)O)c2)cc1,22600
20,Cc1cc(CNC(=S)CCc2ccc(C(C)(C)C)cc2)cc(Cl)c1NS(C)(=O)=O,80
21,CC(C)(C)c1ccc(CCC(=S)NCc2ccc(NS(C)(=O)=O)c(Cl)c2)cc1,96
22,CC(=O)c1cc(CNC(=S)CCc2ccc(C(C)(C)C)cc2)ccc1NS(C)(=O)=O,1000
23,CC(C)(C)c1ccc(CCC(=S)NCc2ccc(NS(C)(=O)=O)c(C#N)c2)cc1,55
